# Assay results reported in ChEMBL document CHEMBL1122411 (J Med Chem, 1983).
# Values joined by “and” are separate entries in the source; they are usually repeats but may differ in a detail not shown here. Equal entries are not always repeated.
# Tests used:
# Mus musculus [1] = species on record: Mus musculus; experiment: Toxicity in mice after 17-22 days at a dose of; value is 20/9; format: functional
# Mus musculus [2] = experiment: Toxicity in mice after 12-19 days at a dose of 4 mg/kg/day; value is 17/9; format: functional
# Mus musculus [3] = experiment: Weight change on day 7 in L1210 Lymphoid Leukemia in mice at a dose of 2 mg/kg/day (qdx9); format: functional
# Method in brief: (§1)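 Male B6D2F₁J mice (20–25 g) bearing ip L1210 ascites (10⁵ cells, day 0) were used, 5 per group. Drug was given ip in water at pH 7.5–8.0 from day 1 on q2d×5, qd×9 or b.i.d.×10 schedules. Animals were weighed after 7 days and percent weight change recorded.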
# Mus musculus [4] = species on record: Mus musculus; experiment: Percentage increase in life span after 17-22 days; format: functional
# Method in brief: (§2)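 Male B6D2F1J mice (20–25 g), randomized after i.p. inoculation with 10^5 L1210 ascitic leukemia cells on day 0. Drug in water, pH 7.5–8.0, given i.p. on a q2d×5, qd×9 (from day 1) or b.i.d.×10 schedule; 5 mice per group. %ILS = [(T/C) − 1]100 from median survival days of treated versus control mice. Range is survival days.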
# Mus musculus [5] = experiment: Toxicity in mice after 11-22 days at a dose of 6 mg/kg/day; value is 21/9; format: functional
# Mus musculus [6] = experiment: Weight change on day 7 in L1210 Lymphoid Leukemia in mice at a dose of 15 mg/kg/day (qd x5); format: functional; settings: in the assay text read “q2dx5” for “qdx5”; method in brief: as §1
# Mus musculus [7] = experiment: Toxicity in mice after 15-17 days at a dose of 0.5 mg/kg/day; value is 16/8; format: functional
# Mus musculus [8] = species on record: Mus musculus; experiment: Percentage increase in life span after 12-19 days; format: functional; method in brief: as §2
# Mus musculus [9] = experiment: Toxicity in mice after 14-18 days at a dose of 10 mg/kg/day; value is 17/9; format: functional
# Mus musculus [10] = species on record: Mus musculus; experiment: Percentage increase in life span after 11-22 days; format: functional; method in brief: as §2
# Mus musculus [11] = experiment: Toxicity in mice after 12-15 days at a dose of 0.25 mg/kg/day; value is 13/8; format: functional
# L1210 [12] = experiment: cytotoxicity against L1210 cells; format: functional; settings: Mus musculus, read-out: ID50 (the source's name)
# Mus musculus [13] = experiment: Weight change on day 7 in L1210 Lymphoid Leukemia in mice at a dose of 10 mg/kg/day (qd x5); format: functional
# Mus musculus [14] = experiment: Toxicity in mice after 15-17 days at a dose of 0.75 mg/kg/day; value is 17/8; format: functional
# Mus musculus [15] = experiment: Weight change on day 7 in L1210 Lymphoid Leukemia in mice at a dose of 4 mg/kg/day (qdX9); format: functional; method in brief: as §1
# Mus musculus [16] = experiment: Weight change on day 7 in L1210 Lymphoid Leukemia in mice at a dose of 0.25 mg/kg/day (b.i.d. x10); format: functional; method in brief: as §1
# Mus musculus [17] = experiment: Weight change on day 7 in L1210 Lymphoid Leukemia in mice at a dose of 0.75 mg/kg/day (b.i.d. x10); format: functional; method in brief: as §1
# Mus musculus [18] = experiment: Weight change on day 7 in L1210 Lymphoid Leukemia in mice at a dose of 6 mg/kg/day (qdX9); format: functional
# Method in brief: (§3)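 Male B6D2F1J mice (20–25 g) were inoculated i.p. with 10⁵ L1210 ascites cells on day 0 and randomized into groups of 5. Drug in water at pH 7.5–8.0 was given i.p. daily for 9 days (qd×9) from day 1. Animals were weighed after 7 days, and the % body-weight change was recorded under a standard NCI protocol.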
# Mus musculus [19] = species on record: Mus musculus; experiment: 1Percentage increase in life span after 12-15 days; format: functional; method in brief: as §2
# Mus musculus [20] = species on record: Mus musculus; experiment: Percentage increase in life span after 14-18d ays; format: functional; method in brief: as §2
# Mus musculus [21] = experiment: Weight change on day 7 in L1210 Lymphoid Leukemia in mice at a dose of 0.5 mg/kg/day (b.i.d. x10); format: functional; method in brief: as §1
# Mus musculus [22] = experiment: Toxicity in mice after 14-18 days at a dose of 2 mg/kg/day; value is 16/9; format: functional
# [23] = target: T1, Dihydrofolate reductase (Mus musculus) (UniProt P00375); experiment: Binding affinity to Dihydrofolate reductase of L1210/R71 using spectrophotometric assay
# T1 sequence (whole entry): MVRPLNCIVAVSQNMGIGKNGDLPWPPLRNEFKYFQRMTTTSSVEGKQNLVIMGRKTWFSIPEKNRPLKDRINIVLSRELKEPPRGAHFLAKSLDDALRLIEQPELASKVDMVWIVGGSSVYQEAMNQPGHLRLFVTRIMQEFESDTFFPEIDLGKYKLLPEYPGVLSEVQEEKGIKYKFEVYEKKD
# Method in brief: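 The enzyme was isolated from MTX-resistant L1210/R71 cultured cells and purified on MTX-agarose. The assay measured ΔA340 at 22 °C in 0.1 M Tris, pH 7.0, with 62 nM enzyme. Enzyme was preincubated 2 min with inhibitor and NADPH, and dihydrofolate was then added to start the reaction. ID₅₀ determined.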
# Mus musculus [24] = experiment: Weight change on day 7 in L1210 Lymphoid Leukemia in mice at a dose of 4 mg/kg/day (1dx9); format: functional; method in brief: as §1
# [25] = target: T1, Dihydrofolate reductase (Mus musculus); experiment: Binding affinity to Dihydrofolate reductase of L1210 cell line using [H]MTX as radioligand; format: cell-based
# Method in brief: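 Competitive [³H]MTX binding to dihydrofolate reductase from L1210 leukemia. Ascites cells from tumor-bearing mice were washed and lysed before use. The assay ran at 37 °C in 0.1 M potassium phosphate, pH 6.8. ID₅₀ was read as inhibition of radioligand binding, with MTX included in each experiment.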
# Mus musculus [26] = experiment: Weight change on day 7 in L1210 Lymphoid Leukemia in mice at a dose of 20 mg/kg/day (qdx5); format: functional; settings: in the assay text read “q2dx5” for “qdx5”; method in brief: as §1
# [27] = test system: Carboxypeptidase G1 (Pseudomonas); experiment: Tested for substrate activity of compound for Carboxypeptidase G1
# Mus musculus [28] = species on record: Mus musculus; experiment: Percentage increase in life span after 11-16 days; format: functional; method in brief: as §2
# Mus musculus [29] = experiment: Weight change on day 7 in L1210 Lymphoid Leukemia in mice at a dose of 2 mg/kg/day (1dx9); format: functional; method in brief: as §1
# Mus musculus [30] = experiment: Toxicity in mice after 14-22 days at a dose of 8 mg/kg/day; value is 14/8.5; format: functional
# [31] = Tested for substrate activity of compound for Carboxypeptidase G1; design: species or system Mus musculus
# Method in brief: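 Cleavage by carboxypeptidase G₁ was followed as the A320 change on release of the pteroate. Conditions were 37 °C in 0.05 M potassium phosphate, pH 6.7, with 100 μM ZnSO₄. Enzyme was diluted in 1% BSA to give ΔA320 of 0.02–0.2/min. Km and Vmax came from Lineweaver-Burk plots. Ki came from competitive runs varying analogue against fixed MTX, or vice versa.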
# Mus musculus [32] = experiment: Toxicity in mice after 13-18 days at a dose of 20 mg/kg/day; value is 13/9; format: functional
# Mus musculus [33] = experiment: Toxicity in mice after 10-22 days at a dose of 40 mg/kg/day; value is 15/9; format: functional
# [34] = target: Dihydrofolate reductase (Lactobacillus casei) (UniProt P00381); settings: Lacticaseibacillus casei
# Dihydrofolate reductase (Lactobacillus casei), sequence (P00381 whole entry): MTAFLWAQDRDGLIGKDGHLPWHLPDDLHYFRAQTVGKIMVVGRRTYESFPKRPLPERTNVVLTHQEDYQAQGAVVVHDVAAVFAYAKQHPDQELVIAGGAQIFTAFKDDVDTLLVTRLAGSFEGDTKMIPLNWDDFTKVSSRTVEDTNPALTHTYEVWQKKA
# [35] = target: Dihydrofolate reductase (Lactobacillus casei) (UniProt P00381); settings: Lacticaseibacillus casei; remark: listed apart in the source
# Mus musculus [36] = species on record: Mus musculus; experiment: Percentage increase in life span after 10-23 days; format: functional; method in brief: as §2
# Mus musculus [37] = species on record: Mus musculus; experiment: Percentage increase in life span after 14-22 days; format: functional; method in brief: as §2
# Mus musculus [38] = experiment: Weight change on day 7 in L1210 Lymphoid Leukemia in mice at a dose of 20 mg/kg/day (qdx9); format: functional; method in brief: as §1
# Mus musculus [39] = species on record: Mus musculus; experiment: Percentage increase in life span after 10-22 days; format: functional; method in brief: as §2
# Mus musculus [40] = species on record: Mus musculus; experiment: Percentage increase in life span after 10-24 days; format: functional; method in brief: as §2
# Mus musculus [41] = species on record: Mus musculus; experiment: Percentage increase in life span after 13-18 days; format: functional; method in brief: as §2
# [42] = target: T1, Dihydrofolate reductase (Mus musculus)
# Mus musculus [43] = experiment: Weight change on day 7 in L1210 Lymphoid Leukemia in mice at a dose of 40 mg/kg/day (qdx9); format: functional; method in brief: as §3
# Mus musculus [44] = species on record: Mus musculus; experiment: Percentage increase in life span after 12-20 days; format: functional; method in brief: as §2
# Mus musculus [45] = experiment: Weight change on day 7 in L1210 Lymphoid Leukemia in mice at a dose of 8 mg/kg/day (1dx9); format: functional; method in brief: as §3
# Mus musculus [46] = experiment: Toxicity in mice after 12-20 days at a dose of 4 mg/kg/day; value is 13/8.5; format: functional
# Mus musculus [47] = experiment: Toxicity in mice after 10-23 days at a dose of 40 mg/kg/day; value is 21/9; format: functional
# Mus musculus [48] = experiment: Toxicity in mice after 10-24 days at a dose of 20 mg/kg/day; value is 18/9; format: functional
# Mus musculus [49] = experiment: Toxicity in mice after 11-16 days at a dose of 2 mg/kg/day; value is 12/8.5; format: functional
# L1210 [50] = experiment: Cytotoxicity against L1210 cells; format: functional; settings: Mus musculus, read-out: ID50 (the source's name)
structure (smiles),measurement,setting,value
CN(Cc1cnc2nc(N)nc(N)c2n1)c1ccc(C(=O)N[C@@H](CCC(=O)O)C(=O)O)cc1 [METHOTREXATE],T/C,Mus musculus [1],20
same,T/C,Mus musculus [2],17
same,Weight change,Mus musculus [3],6%
same,ILS,Mus musculus [4],122%
same,T/C,Mus musculus [5],21
same,Weight change,Mus musculus [6],8%
same,T/C,Mus musculus [7],16
same,ILS,Mus musculus [8],89%
same,T/C,Mus musculus [9],17
same,ILS,Mus musculus [10],133%
same,T/C,Mus musculus [11],13
same,IC50,L1210 [12],20 nM
same,Weight change,Mus musculus [13],11%
same,T/C,Mus musculus [14],17
same,Weight change,Mus musculus [15],-2%
same,Weight change,Mus musculus [16],1%
same,Weight change,Mus musculus [17],3%
same,Weight change,Mus musculus [18],-2%
same,ILS,Mus musculus [19],63%
same,ILS,Mus musculus [20],89% and 78%
same,Weight change,Mus musculus [21],1%
same,T/C,Mus musculus [22],16
CN(Cc1cnc2nc(N)nc(N)c2n1)c1ccc(C(=O)NC(CCCCC(=O)O)C(=O)O)cc1 (stereo unspecified),ID50,[23],39 nM
same,Weight change,Mus musculus [24],4%
same,ID50,[25],2.8 nM
same,Weight change,Mus musculus [26],6%
same,Km,[27],481 µM
same,Vmax,[27],0.44 min⁻¹
same,ILS,Mus musculus [28],41%
same,Weight change,Mus musculus [29],10%
same,T/C,Mus musculus [30],14
same,Ki,[31],22000 nM
same,T/C,Mus musculus [32],13
same,T/C,Mus musculus [33],15
same,ID50,[34],18 nM
same,ID50,[35],6.3 nM
same,ILS,Mus musculus [36],133%
same,ILS,Mus musculus [37],65%
same,Weight change,Mus musculus [38],-2%
same,ILS,Mus musculus [39],67%
same,ILS,Mus musculus [40],100%
same,ILS,Mus musculus [41],44%
same,ID50,[42],6.9 nM
same,Weight change,Mus musculus [43],-4%
same,ILS,Mus musculus [44],52%
same,Weight change,Mus musculus [45],4%
same,T/C,Mus musculus [46],13
same,T/C,Mus musculus [47],21
same,T/C,Mus musculus [48],18
same,T/C,Mus musculus [49],12
same,IC50,L1210 [50],10 nM
